Like-named read-outs stand apart in the source and are kept apart here.
Experiments:
TSPO in rat kidney [1] = biological target: T1, TSPO in rat kidney (Rattus norvegicus, UniProt P16257); experiment: [3H]PK11195 displacement binding, rat kidney membranes; conditions: for lipE rat kidney: lipE = pKi – logD
Measurement of logD = assay type: physicochemical; conditions: for logD7.4: n-octanol / sodium phosphate buffer pH 7.4, RT, n = 6; for logD: n-octanol/sodium phosphate buffer, pH 7.4
Method in brief: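 Shake-flask partition of each radiolabelled test compound between 1-octanol and sodium phosphate buffer (pH 7.4) at room temperature; logD taken from the distribution coefficient of radioactivity between the two phases.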

[2] = biological target: T2, human cerebellum TSPO, LAB genotype (Homo sapiens, UniProt P30536); experiment: [3H]PK11195 binding assay, human cerebellum homogenates, LAB genotype
T2 sequence (P30536 2-169): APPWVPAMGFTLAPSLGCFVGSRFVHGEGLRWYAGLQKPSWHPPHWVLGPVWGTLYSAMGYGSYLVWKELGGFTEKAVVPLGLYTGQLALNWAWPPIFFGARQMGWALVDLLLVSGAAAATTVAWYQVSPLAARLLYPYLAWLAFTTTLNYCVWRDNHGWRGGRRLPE

[3] = system: human cerebellum TSPO, LAB genotype; experiment: as above; conditions: human cerebellum genotype sensitivity in vitro
[4] = biological target: T3, human cerebellum TSPO, HAB genotype (Homo sapiens, UniProt P30536); experiment: [3H]PK11195 binding assay, human cerebellum homogenates, HAB genotype; conditions: for lipE HAB: lipE = pKi – logD
T3 sequence (P30536 whole entry): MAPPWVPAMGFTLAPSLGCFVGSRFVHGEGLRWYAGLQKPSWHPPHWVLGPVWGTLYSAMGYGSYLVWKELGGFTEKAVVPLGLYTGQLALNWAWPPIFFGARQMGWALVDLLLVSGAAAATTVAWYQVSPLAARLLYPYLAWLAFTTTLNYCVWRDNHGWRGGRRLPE

[5] = biological target: TSPO in human U87MG cells (Homo sapiens, UniProt P30536); experiment: [3H]PK11195 displacement binding, human U87MG cell membranes; conditions: for lipE human U87MG: lipE = pKi – logD
TSPO in human U87MG cells, sequence (P30536 whole entry): as above

TSPO in rat kidney [6] = biological target: T1, TSPO in rat kidney; conditions: cited from earlier work
[7] = biological target: T2, human cerebellum TSPO, LAB genotype; conditions: read-out: LAB Ki; cited from earlier work
[8] = system: human cerebellum TSPO, LAB genotype; conditions: cited from earlier work
[9] = cited from earlier work
[10] = biological target: T3, human cerebellum TSPO, HAB genotype; conditions: cited from earlier work
TSPO in the mouse brain = TSPO in the mouse brain (Mus musculus, UniProt P50637); experiment: PET imaging of radioligands in mouse brain, baseline and PK11195 preblock; assay type: in vivo
[11] = read-out: rat kidney Ki, [3H]PK11195 1 nM, 90 min at 0 °C, n = 3
[12] = read-out: LAB Ki, human cerebellum, three LAB subjects, 1 h at 37 °C
[13] = read-out: HAB Ki, human cerebellum, three HAB subjects, 1 h at 37 °C
[14] = read-out: human U87MG Ki, [3H]PK11195 1 nM, 90 min at 0 °C, n = 3
[15] = lipE = pKi – logD, data from ref 27

| Compound | lipE rat kidney (TSPO in rat kidney [1]) | Ki (TSPO in rat kidney [1]; [11]) [nM] | logD7.4 (Measurement of logD) | Ki [2, 12] [nM] | LAB to HAB Ki ratio [3] | lipE HAB [4] | Ki [4, 13] [nM] | lipE human U87MG [5] | Ki [5, 14] [nM] | Ki (TSPO in rat kidney [1]) [nM] | logD (Measurement of logD) | Ki [2] [nM] | Ki [4] [nM] | Ki [5] [nM] | further results |
| --- | --- | --- | --- | --- | --- | --- | --- | --- | --- | --- | --- | --- | --- | --- | --- |
| CC[C@@H](C)N(C)C(=O)c1nc(-c2ccccc2F)c2ccccc2n1 [3a, (R)-(N-sec-Butyl)-4-(2-fluorophenyl)-N-methylquinazoline-2-carboxamide] | 5.34 | 4.19 ± 0.35 | 3.04 ± 0.03 | 25 ± 11.6 | 2.78 | 5.01 | 9 ± 9.5 | 5.21 | 5.64 ± 0.66 | – | – | – | – | – | – |
| CC[C@@H](C)N(C)C(=O)c1nc(-c2cccc(F)c2)c2ccccc2n1 [3b, (R)-(N-sec-Butyl)-4-(3-fluorophenyl)-N-methylquinazoline-2-carboxamide] | 5.20 | 5.17 ± 0.63 | 3.09 ± 0.01 | 24.9 ± 12.7 | 2.74 | 4.95 | 9.1 ± 8.1 | 5.20 | 5.09 ± 0.65 | – | – | – | – | – | – |
| CC[C@@H](C)N(C)C(=O)c1nc(-c2ccc(F)cc2)c2ccccc2n1 [3c, (R)-(N-sec-Butyl)-4-(4-fluorophenyl)-N-methylquinazoline-2-carboxamide] | 5.12 | 7.41 ± 0.82 | 3.01 ± 0.02 | 44.5 ± 34.4 | 2.91 | 4.81 | 15.3 ± 10.3 | 5.14 | 7.03 ± 0.66 | – | – | – | – | – | – |
| CC[C@@H](C)N(C)C(=O)c1nc(-c2ccccc2C(F)(F)F)c2ccccc2n1 [3d, (R)-N-(sec-Butyl)-N-methyl-4-(2-(trifluoromethyl)phenyl)-quinazoline-2-carboxamide] | 5.18 | – | – | – | 5.46 | – | – | 5.25 | – | 3.74 ± 0.1 | 3.25 ± 0.03 | 37.1 ± 30.2 | 6.8 ± 8.1 | 3.18 ± 0.17 | – |
| CC[C@@H](C)N(C)C(=O)c1nc(-c2cccc(C(F)(F)F)c2)c2ccccc2n1 [3e, (R)-N-(sec-Butyl)-N-methyl-4-(3-(trifluoromethyl)phenyl)-quinazoline-2-carboxamide] | 5.14 | – | – | – | 1.98 | 4.02 | – | 5.21 | – | 1.44 ± 0.21 | 3.71 ± 0.03 | 36.9 ± 38.5 | 18.6 ± 15.7 | 1.19 ± 0.17 | – |
| CC[C@@H](C)N(C)C(=O)c1nc(-c2ccc(C(F)(F)F)cc2)c2ccccc2n1 [3f, (R)-N-(sec-Butyl)-N-methyl-4-(4-(trifluoromethyl)phenyl)-quinazoline-2-carboxamide] | 4.43 | – | – | – | 0.8 | 4.37 | – | 4.69 | – | 4.39 ± 0.14 | 3.93 ± 0.01 | 4 ± 5 | 5 ± 3.9 | 2.42 ± 0.66 | – |
| CC[C@@H](C)N(C)C(=O)c1nc(-c2ccccc2Cl)c2ccccc2n1 [ER176, (R)-N-(sec-butyl)-4-(2-chlorophenyl)-N-methylquina-zoline-2-carboxamide] | – | – | – | – | – | – | – | – | – | – | – | – | – | – | lipE rat kidney (TSPO in rat kidney [6]; [15]): 4.96; Ki (TSPO in rat kidney [6]; read-out: rat kidney Ki): 3.1 ± 0.3 nM; Ki [7]: 1.89 nM; LAB to HAB Ki ratio [8]: 1.28; logD7.4 [9]: 3.55 ± 0.02; lipE HAB [10, 15]: 5.28; Ki ([10]; read-out: HAB Ki): 1.48 nM |
| CCC(C)N(C)C(=O)c1cc2ccccc2c(-c2ccccc2Cl)n1 (stereo not shown) [PK11195, reference compound] | – | – | 3.97 ± 0.02 | – | – | – | – | – | – | – | – | – | – | – | – |
| CC[C@@H](C)N([11CH3])C(=O)c1nc(-c2ccccc2Cl)c2ccccc2n1 [[^11C]ER176] | – | – | – | – | – | – | – | – | – | – | – | – | – | – | blocking effect of PK11195 on brain uptake (TSPO in the mouse brain; PK11195 5 mg/kg i.v. preblock, baseline vs preblock, 80–100 min): 72%; peak radioactivity uptake in the brain (TSPO in the mouse brain; mouse whole brain, baseline, i.v. injection): around 1.0 SUV; estimated brain TSPO occupancy at baseline (TSPO in the mouse brain; occupancy by carrier, estimated from brain concentration and molar activity): 2.6% |
